Experimental data of several laboratories.
Protocols differ between the studies behind these lines.
Target: Dual specificity protein kinase CLK1 (CLK1, Homo sapiens, UniProt P49759)

Structure (SMILES)	test	setting	measurement	result
COc1cc(Nc2ncc(F)c(Nc3ccc4c(n3)NC(=O)C(C)(C)O4)n2)cc(OC)c1OC	binding, competition with immobilised ligand	10 µM	inhibition	92%
CC(C)(C)c1cc(C=C(C#N)C#N)cc(Br)c1O	enzyme activity, inhibitor	0.5 µM	remaining activity	112%
C#Cc1n[nH]c2c(-c3cn([C@@H](C)c4ccccn4)c(=O)[nH]c3=O)cc(F)cc12	enzyme activity, inhibitor	0.1 µM	inhibition	4.1%
Cc1nn(C)cc1-c1nc2c(N3CCN(Cc4ccc(Cl)cc4)CC3)c(Cl)cnc2[nH]1	binding, competition with immobilised ligand	1 µM	remaining binding	63%
COc1ncccc1-c1cnn2ccc(N3CCN(C(=O)OC(C)C)CC3)nc12	binding, competition with immobilised ligand	1 µM	remaining binding	81%
Cn1cc(-c2cc(F)cc(N3CCn4c(cc5c4CCCC5)C3=O)c2CO)cc(Nc2ccc(N3CCN(C4COC4)CC3)cn2)c1=O	enzyme activity, inhibitor	0.1 µM	inhibition	11%
O=c1[nH]c2ccccc2n1C1CCN(Cc2ccc(-c3[nH]c4cc5ncnc5cc4nc3-c3ccccc3)cc2)CC1	cell-free assay	0.5 µM	remaining signal	109%
Nc1ncc(-c2nc(N3CCOCC3)nc(N3CCOCC3)n2)c(C(F)F)n1	binding, competition with immobilised ligand	10 µM	remaining binding	58%
Cn1cncc1[C@@](O)(COc1ccc(C#N)cc1-c1ccc(OC(F)(F)F)cc1)c1ccc(C#N)cc1	cell-free assay, competition with immobilised ligand	1 µM	remaining binding	100%
